ChEMBL document CHEMBL1123589, “Phenylpiperazine-based radiopharmaceuticals for brain imaging. 3. Synthesis and evaluation of radioiodinated 1-alkyl-4-phenylpiperazines” (J Med Chem, 1987)

Assays:
Conditions in all cases: in vivo
[1] = test system: Rattus norvegicus; test: The biodistribution of the [125I]-labeled compound in rats after intravenous injection was evaluated in adrenal at 0.25 hrs; value ranges from 0.97-1.66 (ID.kg/g); format: ADME, organism-based
How it was run: (§1)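 Male Sprague-Dawley rats (250–300 g) under ether anesthesia received 10–15 μCi of NCA radioiodinated (125I) tracer iv in 0.1 mL saline. Groups of 3 were killed at 0.25, 1 and 4 h. Blood and tissues were excised, weighed and counted in a γ-well scintillation counter. Values are % injected dose × body mass (kg) per g tissue, given as mean with range.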

[2] = test system: Rattus norvegicus; test: The biodistribution of the [125I]-labeled compound in rats after intravenous injection was evaluated in adrenal at 1.00 hrs; value ranges from 0.61-1.12 (ID.kg/g); format: ADME, organism-based; how it was run: as §1
[3] = test system: Rattus norvegicus; test: The biodistribution of the [125I]-labeled compound in rats after intravenous injection was evaluated in adrenal at 4.00 hrs; value ranges from 0.39-0.45 (ID.kg/g); format: ADME, organism-based; how it was run: as §1
[4] = test system: Rattus norvegicus; test: The biodistribution of the [125I]-labeled compound in rats after intravenous injection was evaluated in blood at 0.25 hrs (ID.kg/g); format: ADME, organism-based
How it was run: (§2)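 Male Sprague-Dawley rats (250–300 g) under ether anesthesia were given an iv injection of no-carrier-added 125I-labelled agent (10–15 μCi in 0.1 mL saline). The agent was iodinated with chloramine-T in acetate buffer and purified by C-18 HPLC. Groups of N = 3 were killed at 0.25, 1 and 4 h. Blood and tissues were weighed and γ-counted. Values are % ID·kg/g, mean (range).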

[5] = test system: Rattus norvegicus; test: The biodistribution of the [125I]-labeled compound in rats after intravenous injection was evaluated in blood at 1.00 hrs (ID.kg/g); format: ADME, organism-based; how it was run: as §2
[6] = test system: Rattus norvegicus; test: The biodistribution of the [125I]-labeled compound in rats after intravenous injection was evaluated in blood at 4.00 hrs (ID.kg/g); format: ADME, organism-based; how it was run: as §2
[7] = test system: Rattus norvegicus; test: The biodistribution of the [125I]-labeled compound in rats after intravenous injection was evaluated in thyroid at 1.00 hrs; value ranges from 2.47-2.81 (ID.kg/g); format: ADME, organism-based, Thyroid gland
[8] = test system: Rattus norvegicus; test: The biodistribution of the [125I]-labeled compound in rats after intravenous injection was evaluated in brain at 0.25 hrs; value ranges from 0.25-0.30 (ID.kg/g); format: ADME, organism-based; how it was run: as §1
[9] = test system: Rattus norvegicus; test: The biodistribution of the [125I]-labeled compound in rats after intravenous injection was evaluated in heart at 0.25 hrs; value ranges from 0.23-0.28 (ID.kg/g); format: ADME, organism-based; how it was run: as §1
[10] = test system: Rattus norvegicus; test: The biodistribution of the [125I]-labeled compound in rats after intravenous injection was evaluated in heart at 1.00 hrs; value ranges from 0.16-0.21 (ID.kg/g); format: ADME, organism-based; how it was run: as §1
[11] = test system: Rattus norvegicus; test: The biodistribution of the [125I]-labeled compound in rats after intravenous injection was evaluated in heart at 4.00 hrs (ID.kg/g); format: ADME, organism-based; how it was run: as §1
[12] = test system: Rattus norvegicus; test: The biodistribution of the [125I]-labeled compound in rats after intravenous injection was evaluated in lung at 4.00 hrs; value ranges from 0.35-0.36 (ID.kg/g); format: ADME, organism-based; how it was run: as §1
[13] = test system: Rattus norvegicus; test: The biodistribution of the [125I]-labeled compound in rats after intravenous injection was evaluated in muscle at 0.25 hrs (ID.kg/g); format: ADME, organism-based, Muscle tissue
How it was run: (§3)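 Male Sprague-Dawley rats (250–300 g) under ether anesthesia given iv 0.1 mL saline containing 10–15 μCi of NCA ¹²⁵I-labeled agent (chloramine-T iodination, HPLC-purified). Groups of 3 killed at 0.25, 1 and 4 h. Blood and tissues excised, weighed and γ-counted. Values are mean (range) of % injected dose × body mass (kg) per gram of tissue.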

[14] = test system: Rattus norvegicus; test: The biodistribution of the [125I]-labeled compound in rats after intravenous injection was evaluated in muscle at 4.00 hrs (ID.kg/g); format: ADME, organism-based, Muscle tissue; how it was run: as §3
[15] = test system: Rattus norvegicus; test: The biodistribution of the [125I]-labeled compound in rats after intravenous injection was evaluated in thyroid at 4.00 hrs; value ranges from 2.51-3.60 (ID.kg/g); format: ADME, organism-based, Thyroid gland
[16] = test system: Rattus norvegicus; test: The biodistribution of the [125I]-labeled compound in rats after intravenous injection was evaluated in brain at 4.00 hrs; value ranges from 0.11-0.13 (ID.kg/g); format: ADME, organism-based; how it was run: as §1
[17] = test system: Rattus norvegicus; test: The biodistribution of the [125I]-labeled compound in rats after intravenous injection was evaluated in thyroid at 0.25 hrs; value ranges from 2.05-2.47 (ID.kg/g); format: ADME, organism-based, Thyroid gland
[18] = test system: Rattus norvegicus; test: The biodistribution of the [125I]-labeled compound in rats after intravenous injection was evaluated in fat at 0.25 hr (ID. kg/g); format: ADME, organism-based, Adipose tissue; how it was run: as §2
[19] = test system: Rattus norvegicus; test: The biodistribution of the [125I]-labeled compound in rats after intravenous injection was evaluated in fat at 1.00 hrs (ID.kg/g); format: ADME, organism-based, Adipose tissue; how it was run: as §2
[20] = test system: Rattus norvegicus; test: The biodistribution of the [125I]-labeled compound in rats after intravenous injection was evaluated in brain at 1.00 hrs; value ranges from 0.21-0.27 (ID.kg/g); format: ADME, organism-based; how it was run: as §1
[21] = test system: Rattus norvegicus; test: The biodistribution of the [125I]-labeled compound in rats after intravenous injection was evaluated in fat at 4.00 hrs (ID.kg/g); format: ADME, organism-based, Adipose tissue; how it was run: as §2
[22] = test system: Rattus norvegicus; test: The biodistribution of the [125I]-labeled compound in rats after intravenous injection was evaluated in kidney at 4.00 hrs; value ranges from 0.23-0.24 (ID.kg/g); format: ADME, organism-based; how it was run: as §1
[23] = test system: Rattus norvegicus; test: The biodistribution of the [125I]-labeled compound in rats after intravenous injection was evaluated in liver at 4.00 hrs; value ranges from 0.19-0.22 (ID.kg/g); format: ADME, organism-based; how it was run: as §1
[24] = test system: Rattus norvegicus; test: The biodistribution of the [125I]-labeled compound in rats after intravenous injection was evaluated in lung at 0.25 hrs; value ranges from 1.14-1.30 (ID.kg/g); format: ADME, organism-based; how it was run: as §1
[25] = test system: Rattus norvegicus; test: The biodistribution of the [125I]-labeled compound in rats after intravenous injection was evaluated in lung at 1.00 hrs; value ranges from 0.86-0.96 (ID.kg/g); format: ADME, organism-based; how it was run: as §1
[26] = test system: Rattus norvegicus; test: The biodistribution of the [125I]-labeled compound in rats after intravenous injection was evaluated in liver at 1.00 hrs; value ranges from 0.30-0.36 (ID.kg/g); format: ADME, organism-based; how it was run: as §1
[27] = test system: Rattus norvegicus; test: The biodistribution of the [125I]-labeled compound in rats after intravenous injection was evaluated in kidney at 0.25 hr; value ranges from 0.49-0.61 (ID.kg/g); format: ADME, organism-based; how it was run: as §1
[28] = test system: Rattus norvegicus; test: The biodistribution of the [125I]-labeled compound in rats after intravenous injection was evaluated in kidney at 1.00 hrs; value ranges from 0.43-0.47 (ID.kg/g); format: ADME, organism-based; how it was run: as §1
[29] = test system: Rattus norvegicus; test: The biodistribution of the [125I]-labeled compound in rats after intravenous injection was evaluated in liver at 0.25 hr; value ranges from 0.32-0.39 (ID.kg/g); format: ADME, organism-based; how it was run: as §1
[30] = test system: Rattus norvegicus; test: The biodistribution of the [125I]-labeled compound in rats after intravenous injection was evaluated in muscle at 1.00 hrs (ID.kg/g); format: ADME, organism-based, Muscle tissue; how it was run: as §3

Ic1ccc(N2CCN(C3CCCCC3)CC2)cc1 was tested, and the Biodistribution [1] was 1.66%, the Biodistribution [2] was 1.12% and the Biodistribution [3] was 0.45%. For the same molecule, the Biodistribution [4] was 0.01 % ID·kg/g, the Biodistribution [5] was 0.01 % ID·kg/g and the Biodistribution [6] was 0.01 % ID·kg/g. For the same molecule, the Biodistribution [7] was 2.81%, the Biodistribution [8] was 0.3% and the Biodistribution [9] was 0.28%. For the same molecule, the Biodistribution [10] was 0.21%, the Biodistribution [11] was 0.08% and the Biodistribution [12] was 0.36%. The Biodistribution [13] was 0.03 % ID·kg/g, the Biodistribution [14] was 0.01 %ID·kg/g and the Biodistribution [15] was 3.6%. It also gave a Biodistribution [16] of 0.13%, a Biodistribution [17] of 2.47% and a Biodistribution [18] of 0.01 % ID·kg/g. It also gave a Biodistribution [19] of 0.01 % ID·kg/g, a Biodistribution [20] of 0.27% and a Biodistribution [21] of 0.01%. The Biodistribution [22] was 0.24%, the Biodistribution [23] was 0.22% and the Biodistribution [24] was 1.3%. It also gave a Biodistribution [25] of 0.96%, a Biodistribution [26] of 0.36% and a Biodistribution [27] of 0.61%. It also gave a Biodistribution [28] of 0.47%, a Biodistribution [29] of 0.39% and a Biodistribution [30] of 0.03 %ID·kg/g.
